# According to ChEMBL document CHEMBL1773058, “Synthesis of 4β-carbamoyl epipodophyllotoxins as potential antitumour agents” (2011):
# Active and inactive are the calls of the source. The calls are words filed in the database; no cut-off is given here.
# What was measured:
# ZR-75-1 = assay: Growth inhibition of human ZR-75-1 cells after 48 hrs by sulforhodamine B assay; format: functional; conditions: ZR-75-1, 48 h
# Summary of the method: (§1)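 Cells grown in RPMI-1640 (2 mM glutamine, pH 7.4, 10% FCS, penicillin/streptomycin) at 37 °C, 5% CO2. Subconfluent cells trypsinised, used at >97% viability (trypan blue), plated and grown 24 h, then exposed to test materials 48 h in triplicate. Fixed with TCA at 4 °C for 1 h, stained 30 min with 0.4% SRB in 1% acetic acid, dye solubilised in 10 mM Tris pH 10.4, OD read at 540 nm. GI50 reported.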
# HOP-62 = assay: Growth inhibition of human HOP62 cells after 48 hrs by sulforhodamine B assay; format: functional; conditions: HOP-62, 48 h; summary of the method: as §1
# PC-3 = assay: Growth inhibition of human PC3 cells after 48 hrs by sulforhodamine B assay; format: functional; conditions: PC-3, 48 h; summary of the method: as §1
# MCF7 = assay: Growth inhibition of human MCF7 cells after 48 hrs by sulforhodamine B assay; format: functional; conditions: MCF7, 48 h; summary of the method: as §1
# KB = assay: Growth inhibition of human KB cells after 48 hrs by sulforhodamine B assay; format: functional; summary of the method: as §1
# A2780 = assay: Growth inhibition of human A2780 cells after 48 hrs by sulforhodamine B assay; format: functional; conditions: A2780, 48 h; summary of the method: as §1
# COLO 205 = assay: Growth inhibition of human COLO205 cells after 48 hrs by sulforhodamine B assay; format: functional; conditions: COLO 205, 48 h; summary of the method: as §1
# [1] = Growth inhibition of human Gurav cells after 48 hrs by sulforhodamine B assay; format: functional; summary of the method: as §1
# [2] = Growth inhibition of human DWD cells after 48 hrs by sulforhodamine B assay; format: functional; summary of the method: as §1
# SiHa = assay: Growth inhibition of human SiHa cells after 48 hrs by sulforhodamine B assay; format: functional; summary of the method: as §1
# A549 = assay: Growth inhibition of human A549 cells after 48 hrs by sulforhodamine B assay; format: functional; conditions: A549, 48 h; summary of the method: as §1
# [3] = biological target: DNA topoisomerase 2-alpha (Homo sapiens) (UniProt P11388); assay: Inhibition of topoisomerase 2 assessed as inhibition of relaxation of supercoiled pBR322 plasmid DNA at 10 uM to 1 mM by ethidium bromide staining
# Chain of DNA topoisomerase 2-alpha (Homo sapiens) (P11388 whole entry): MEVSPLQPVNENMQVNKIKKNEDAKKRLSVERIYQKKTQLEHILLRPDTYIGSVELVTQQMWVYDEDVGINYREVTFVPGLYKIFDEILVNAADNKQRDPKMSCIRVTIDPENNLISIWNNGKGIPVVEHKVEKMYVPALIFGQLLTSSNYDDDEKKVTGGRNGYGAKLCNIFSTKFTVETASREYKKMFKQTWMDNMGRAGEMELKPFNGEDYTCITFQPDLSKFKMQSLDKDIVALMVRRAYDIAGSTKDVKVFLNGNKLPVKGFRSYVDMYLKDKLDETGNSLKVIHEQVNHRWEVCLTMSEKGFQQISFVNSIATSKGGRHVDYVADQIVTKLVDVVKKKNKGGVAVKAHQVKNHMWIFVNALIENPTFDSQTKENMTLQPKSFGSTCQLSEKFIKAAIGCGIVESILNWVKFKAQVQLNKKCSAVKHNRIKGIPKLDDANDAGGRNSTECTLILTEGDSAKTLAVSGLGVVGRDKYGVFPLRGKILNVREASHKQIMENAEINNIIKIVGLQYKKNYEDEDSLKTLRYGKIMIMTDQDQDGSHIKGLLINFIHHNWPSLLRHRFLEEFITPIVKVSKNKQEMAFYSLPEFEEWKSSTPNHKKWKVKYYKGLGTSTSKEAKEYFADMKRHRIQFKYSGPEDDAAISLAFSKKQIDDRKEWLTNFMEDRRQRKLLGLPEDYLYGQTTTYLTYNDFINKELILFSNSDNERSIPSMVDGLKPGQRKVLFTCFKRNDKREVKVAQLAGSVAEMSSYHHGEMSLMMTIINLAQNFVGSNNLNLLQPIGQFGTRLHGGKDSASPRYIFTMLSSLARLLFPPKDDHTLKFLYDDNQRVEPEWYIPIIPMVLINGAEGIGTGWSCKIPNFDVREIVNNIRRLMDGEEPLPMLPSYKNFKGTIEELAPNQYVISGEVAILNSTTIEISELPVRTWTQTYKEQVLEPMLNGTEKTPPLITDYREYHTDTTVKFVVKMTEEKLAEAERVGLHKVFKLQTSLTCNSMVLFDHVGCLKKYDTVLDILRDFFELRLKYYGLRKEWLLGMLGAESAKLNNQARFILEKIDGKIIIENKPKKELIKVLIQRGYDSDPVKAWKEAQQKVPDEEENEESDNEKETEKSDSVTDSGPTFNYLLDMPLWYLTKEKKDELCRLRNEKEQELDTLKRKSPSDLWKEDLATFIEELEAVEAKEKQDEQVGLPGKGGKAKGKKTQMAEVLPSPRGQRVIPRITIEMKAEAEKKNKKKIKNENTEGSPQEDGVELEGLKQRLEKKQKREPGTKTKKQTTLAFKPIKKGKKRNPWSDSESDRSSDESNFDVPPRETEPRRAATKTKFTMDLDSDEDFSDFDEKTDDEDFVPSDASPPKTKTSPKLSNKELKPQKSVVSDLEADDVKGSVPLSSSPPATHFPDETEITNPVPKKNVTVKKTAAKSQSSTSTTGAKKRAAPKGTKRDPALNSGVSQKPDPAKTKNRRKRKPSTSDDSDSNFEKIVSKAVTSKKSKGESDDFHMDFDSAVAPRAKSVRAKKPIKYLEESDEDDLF
# Summary of the method: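 Topo II relaxation reaction stopped with 10% SDS, then proteinase K treatment and extraction with chloroform/isoamyl alcohol (24:1). Products resolved on 1% agarose gel in TAE (40 mM Tris-acetate pH 8.0, 1 mM EDTA) and stained with 0.5 µg/ml ethidium bromide.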
smiles,measurement,setting,value
CCCNC(=O)O[C@@H]1c2cc3c(cc2[C@@H](c2cc(OC)c(OC)c(OC)c2)[C@H]2C(=O)OC[C@@H]21)OCO3,GI50,ZR-75-1,190 nM
same,GI50,HOP-62,160 nM
same,GI50,PC-3,170 nM
same,GI50,MCF7,2000 nM
same,GI50,KB,2100 nM
same,GI50,A2780,190 nM
same,GI50,COLO 205,2700 nM
same,GI50,[1],170 nM
same,GI50,[2],2000 nM
same,GI50,SiHa,1200 nM
same,GI50,A549,< 100 nM
COc1cc([C@@H]2c3cc4c(cc3[C@@H](OC(=O)N3CCOCC3)[C@H]3COC(=O)[C@H]23)OCO4)cc(OC)c1OC,GI50,ZR-75-1,140 nM
same,inhibition,[3],Active
same,GI50,HOP-62,130 nM
same,GI50,PC-3,160 nM
same,GI50,MCF7,160 nM
same,GI50,KB,120 nM
same,GI50,A2780,130 nM
same,GI50,COLO 205,2700 nM
same,GI50,[1],140 nM
same,GI50,[2],< 100 nM
same,GI50,SiHa,1400 nM
same,GI50,A549,< 100 nM
COc1cc([C@@H]2c3cc4c(cc3[C@@H](OC(=O)NCCc3c[nH]c5ccccc35)[C@H]3COC(=O)[C@H]23)OCO4)cc(OC)c1OC,GI50,ZR-75-1,130 nM
same,inhibition,[3],Active
same,GI50,HOP-62,2100 nM
same,GI50,PC-3,160 nM
same,GI50,MCF7,160 nM
same,GI50,KB,180 nM
same,GI50,A2780,110 nM
same,GI50,COLO 205,120 nM
same,GI50,[1],120 nM
same,GI50,[2],< 100 nM
same,GI50,SiHa,1800 nM
same,GI50,A549,< 100 nM
COc1cc([C@@H]2c3cc4c(cc3[C@@H](OC(=O)NCc3ccc(C(F)(F)F)cc3)[C@H]3COC(=O)[C@H]23)OCO4)cc(OC)c1OC,GI50,ZR-75-1,160 nM
same,GI50,HOP-62,2300 nM
same,GI50,PC-3,2100 nM
same,GI50,MCF7,180 nM
same,GI50,KB,180 nM
same,GI50,A2780,180 nM
same,GI50,COLO 205,150 nM
same,GI50,[1],190 nM
same,GI50,[2],2000 nM
same,GI50,SiHa,2000 nM
same,GI50,A549,< 100 nM
O=c1[nH]cc(F)c(=O)[nH]1 [FLUOROURACIL],GI50,ZR-75-1,2300 nM
same,GI50,HOP-62,4100 nM
same,GI50,PC-3,12000 nM
same,GI50,MCF7,2800 nM
same,GI50,KB,5200 nM
same,GI50,A2780,3500 nM
same,GI50,COLO 205,2800 nM
same,GI50,[1],3100 nM
same,GI50,[2],6100 nM
same,GI50,SiHa,6300 nM
same,GI50,A549,2400 nM
C#CCNC(=O)O[C@@H]1c2cc3c(cc2[C@@H](c2cc(OC)c(OC)c(OC)c2)[C@H]2C(=O)OC[C@@H]21)OCO3,GI50,ZR-75-1,140 nM
same,GI50,HOP-62,140 nM
same,GI50,PC-3,160 nM
same,GI50,MCF7,190 nM
same,GI50,KB,170 nM
same,GI50,A2780,160 nM
same,GI50,COLO 205,2700 nM
same,GI50,[1],140 nM
same,GI50,[2],< 100 nM
same,GI50,SiHa,1900 nM
same,GI50,A549,< 100 nM
COc1cc([C@@H]2c3cc4c(cc3[C@@H](O[C@@H]3O[C@@H]5CO[C@@H](C)O[C@H]5[C@H](O)[C@H]3O)[C@H]3COC(=O)[C@H]23)OCO4)cc(OC)c1O [ETOPOSIDE],GI50,ZR-75-1,200 nM
same,GI50,HOP-62,800 nM
same,GI50,PC-3,2600 nM
same,GI50,MCF7,2100 nM
same,GI50,KB,300 nM
same,GI50,A2780,1300 nM
same,GI50,COLO 205,130 nM
same,GI50,[1],500 nM
same,GI50,[2],600 nM
same,GI50,SiHa,3100 nM
same,GI50,A549,3080 nM
COCCNC(=O)O[C@@H]1c2cc3c(cc2[C@@H](c2cc(OC)c(OC)c(OC)c2)[C@H]2C(=O)OC[C@@H]21)OCO3,GI50,ZR-75-1,< 100 nM
same,GI50,HOP-62,120 nM
same,GI50,PC-3,160 nM
same,GI50,MCF7,150 nM
same,GI50,KB,150 nM
same,GI50,A2780,150 nM
same,GI50,COLO 205,2200 nM
same,GI50,[1],140 nM
same,GI50,[2],< 100 nM
same,GI50,SiHa,2400 nM
same,GI50,A549,< 100 nM
COc1cc([C@@H]2c3cc4c(cc3[C@@H](OC(=O)N(C)C)[C@H]3COC(=O)[C@H]23)OCO4)cc(OC)c1OC,GI50,ZR-75-1,120 nM
same,GI50,HOP-62,130 nM
same,GI50,PC-3,150 nM
same,GI50,MCF7,160 nM
same,GI50,KB,180 nM
same,GI50,A2780,180 nM
same,GI50,COLO 205,2100 nM
same,GI50,[1],170 nM
same,GI50,[2],< 100 nM
same,GI50,SiHa,2100 nM
same,GI50,A549,< 100 nM
COc1cc([C@@H]2c3cc4c(cc3[C@@H](OC(=O)NCC3CC3)[C@H]3COC(=O)[C@H]23)OCO4)cc(OC)c1OC,GI50,ZR-75-1,190 nM
same,GI50,HOP-62,2500 nM
same,GI50,PC-3,2300 nM
same,GI50,MCF7,2300 nM
same,GI50,KB,2400 nM
same,GI50,A2780,2000 nM
same,GI50,COLO 205,2500 nM
same,GI50,[1],180 nM
same,GI50,[2],2000 nM
same,GI50,SiHa,2300 nM
same,GI50,A549,< 100 nM
COc1cc([C@@H]2c3cc4c(cc3[C@@H](OC(=O)NC(C)C)[C@H]3COC(=O)[C@H]23)OCO4)cc(OC)c1OC,GI50,ZR-75-1,150 nM
same,GI50,HOP-62,2100 nM
same,GI50,PC-3,190 nM
same,GI50,MCF7,190 nM
same,GI50,KB,180 nM
same,GI50,A2780,140 nM
same,GI50,COLO 205,2700 nM
same,GI50,[1],160 nM
same,GI50,[2],< 100 nM
same,GI50,SiHa,190 nM
same,GI50,A549,< 100 nM
COc1cc([C@@H]2c3cc4c(cc3[C@@H](OC(=O)NCCN(C)C)[C@H]3COC(=O)[C@H]23)OCO4)cc(OC)c1OC,GI50,ZR-75-1,< 100 nM
same,GI50,HOP-62,120 nM
same,GI50,PC-3,150 nM
same,GI50,MCF7,110 nM
same,GI50,KB,160 nM
same,GI50,A2780,120 nM
same,GI50,COLO 205,2100 nM
same,GI50,[1],150 nM
same,GI50,[2],< 100 nM
same,GI50,SiHa,2100 nM
same,GI50,A549,< 100 nM
